Measurements reported in ChEMBL document CHEMBL1149217, “3-trifluoromethyl-4-nitro-5-arylpyrazoles are novel K(ATP) channel agonists” (Bioorg Med Chem Lett, 2004).

Tests used:
[1] = molecular target: Sulfonylurea receptor 1, Kir6.2 (Homo sapiens, UniProt Q09428+Q14654); assay: […] of human KATP (SUR1/Kir6.2) channel expressed in Xenopus oocytes; format: functional, cell-based, Oocyte
Method in brief: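 ATP-sensitive K+ currents were recorded by excised-patch clamp from inside-out macropatches pulled from Xenopus oocytes expressing human SUR1/Kir6.2. Values are means of 3-6 experiments.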

[2] = molecular target: T1, Sulfonylurea receptor 1, Kir6.2 (Homo sapiens) (UniProt Q14654+Q09428); assay: Percent maximal agonist response of human KATP (SUR1/Kir6.2) channel expressed in Xenopus oocytes at 30 uM; format: functional, cell-based; details: Oocyte
Method in brief: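 Inside-out macropatches were excised from Xenopus oocytes expressing human SUR1/Kir6.2, and ATP-sensitive K+ currents were recorded. […] Means of 3-6 experiments.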

[3] = molecular target: T1, Sulfonylurea receptor 1, Kir6.2 (Homo sapiens); assay: Percent maximal agonist response of human KATP (SUR1/Kir6.2) channel expressed in Xenopus oocytes; format: functional, cell-based; details: Oocyte
Method in brief: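 ATP-sensitive K+ currents were recorded by excised-patch clamp from inside-out macropatches pulled from Xenopus oocytes expressing human SUR1/Kir6.2. Compounds were tested across a dose range to give dose–response curves. […] Values are means of 3-6 experiments.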

Sequence of Sulfonylurea receptor 1, Kir6.2 (Q14654 whole entry): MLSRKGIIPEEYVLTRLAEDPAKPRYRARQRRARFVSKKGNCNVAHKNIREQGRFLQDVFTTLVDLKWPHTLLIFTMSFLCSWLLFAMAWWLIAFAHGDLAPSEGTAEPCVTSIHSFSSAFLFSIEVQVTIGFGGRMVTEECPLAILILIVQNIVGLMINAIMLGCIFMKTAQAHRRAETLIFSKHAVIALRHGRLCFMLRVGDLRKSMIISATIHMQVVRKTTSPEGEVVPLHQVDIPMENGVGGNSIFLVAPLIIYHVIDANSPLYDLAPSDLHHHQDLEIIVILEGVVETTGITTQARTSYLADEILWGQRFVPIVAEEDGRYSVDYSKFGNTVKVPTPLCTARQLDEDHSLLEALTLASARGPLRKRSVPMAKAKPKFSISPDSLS
Sequence of Sulfonylurea receptor 1, Kir6.2 (Q09428 whole entry): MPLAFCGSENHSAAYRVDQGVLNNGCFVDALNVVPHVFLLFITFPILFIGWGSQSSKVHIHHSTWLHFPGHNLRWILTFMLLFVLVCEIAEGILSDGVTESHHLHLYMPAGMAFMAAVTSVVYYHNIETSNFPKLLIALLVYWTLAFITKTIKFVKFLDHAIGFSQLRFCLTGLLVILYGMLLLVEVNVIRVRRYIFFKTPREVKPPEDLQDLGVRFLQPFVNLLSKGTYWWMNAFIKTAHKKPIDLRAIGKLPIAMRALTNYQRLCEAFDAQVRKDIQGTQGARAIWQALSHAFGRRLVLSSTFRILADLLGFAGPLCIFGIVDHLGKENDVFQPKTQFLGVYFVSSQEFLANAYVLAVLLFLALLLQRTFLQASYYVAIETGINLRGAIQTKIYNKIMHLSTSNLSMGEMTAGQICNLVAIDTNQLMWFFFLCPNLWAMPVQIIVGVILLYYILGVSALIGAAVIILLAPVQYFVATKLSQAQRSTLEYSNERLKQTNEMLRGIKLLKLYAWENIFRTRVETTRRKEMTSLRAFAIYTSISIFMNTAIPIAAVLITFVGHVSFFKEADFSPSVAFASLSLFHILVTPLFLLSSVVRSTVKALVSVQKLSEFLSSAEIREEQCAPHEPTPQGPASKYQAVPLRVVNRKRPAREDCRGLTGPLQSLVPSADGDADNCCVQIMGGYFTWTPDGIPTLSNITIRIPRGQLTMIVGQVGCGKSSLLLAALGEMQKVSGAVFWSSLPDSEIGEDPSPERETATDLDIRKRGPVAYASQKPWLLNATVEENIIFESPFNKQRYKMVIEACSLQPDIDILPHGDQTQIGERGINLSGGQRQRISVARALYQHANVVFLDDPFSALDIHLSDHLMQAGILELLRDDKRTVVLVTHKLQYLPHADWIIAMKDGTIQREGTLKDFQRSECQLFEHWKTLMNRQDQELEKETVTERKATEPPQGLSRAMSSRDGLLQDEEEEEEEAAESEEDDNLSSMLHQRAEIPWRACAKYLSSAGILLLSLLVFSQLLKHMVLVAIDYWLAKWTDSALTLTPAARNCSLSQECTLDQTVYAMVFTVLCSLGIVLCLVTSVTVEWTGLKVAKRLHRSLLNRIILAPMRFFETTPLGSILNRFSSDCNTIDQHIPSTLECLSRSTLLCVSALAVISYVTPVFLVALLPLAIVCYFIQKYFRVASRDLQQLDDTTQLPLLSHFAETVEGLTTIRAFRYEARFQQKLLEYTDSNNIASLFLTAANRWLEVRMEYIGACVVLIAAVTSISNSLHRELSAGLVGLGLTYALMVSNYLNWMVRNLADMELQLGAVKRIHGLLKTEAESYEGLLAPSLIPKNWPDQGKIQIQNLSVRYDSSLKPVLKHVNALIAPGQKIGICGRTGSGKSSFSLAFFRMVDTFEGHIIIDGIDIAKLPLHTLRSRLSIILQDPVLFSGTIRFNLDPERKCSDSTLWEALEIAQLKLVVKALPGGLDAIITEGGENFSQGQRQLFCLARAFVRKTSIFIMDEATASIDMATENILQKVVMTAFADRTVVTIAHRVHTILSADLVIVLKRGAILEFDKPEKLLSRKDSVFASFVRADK

Q: What does the source list for `O=[N+]([O-])c1ccc(-c2cc(C(F)(F)F)[nH]n2)cc1`?
A: EC50 [1]: > 30000 nM; Max response [2]: 8%

Q: `O=[N+]([O-])c1c(-c2ccc(F)cc2F)n[nH]c1C(F)(F)F` was tested. Which EC50 [1] did it give?
A: 1150 nM

Q: For `O=[N+]([O-])c1c(C(F)(F)F)n[nH]c1-c1ccc(F)cc1F`, which Max response [3] is on record?
A: 113%

Q: What does the source list for `O=[N+]([O-])c1c(C(F)(F)F)n[nH]c1-c1ccccc1`?
A: EC50 [1]: 30000 nM; Max response [2]: 38%

Q: `O=[N+]([O-])c1ccc(-c2noc(C(F)(F)F)c2[N+](=O)[O-])cc1` was tested. Which EC50 [1] did it give?
A: > 30000 nM

Q: Which results are given for `O=[N+]([O-])c1c(C(F)(F)F)n[nH]c1-c1ccc(C(F)(F)F)cc1C(F)(F)F`?
A: Max response [3]: 197%; EC50 [1]: 540 nM

Q: With `O=[N+]([O-])c1ccc(-c2[nH]nc(C(F)(F)F)c2[N+](=O)[O-])cc1` as the compound, how does the Max response [3] read?
A: 94%

Q: What about the EC50 [1] of the same compound?
A: 700 nM

Q: For `CC1=Nc2ccc(Cl)cc2S(=O)(=O)N1`, which Max response [3] is on record?
A: 100%
